Screening data: PubChem, The Scripps Research Institute Molecular Screening Center
Hits are enriched below; roughly 4.6% of the tested compounds scored in any of these assays.
TAAR1 antagonist – human TAAR1 antagonism. inhibition, % at 3 µM. CHO RD-HGA16 TAAR1, Fluo-8 calcium fluorescence, antagonist. actives 1.5% (n = 360,000). AID 624466;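 active = inhibition above a per-plate cutoff, the mean inhibition of test compounds on that plate plus 3 SD, cut at about 49% in these data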
Target sequence (Q96RJ0 whole entry, looked up): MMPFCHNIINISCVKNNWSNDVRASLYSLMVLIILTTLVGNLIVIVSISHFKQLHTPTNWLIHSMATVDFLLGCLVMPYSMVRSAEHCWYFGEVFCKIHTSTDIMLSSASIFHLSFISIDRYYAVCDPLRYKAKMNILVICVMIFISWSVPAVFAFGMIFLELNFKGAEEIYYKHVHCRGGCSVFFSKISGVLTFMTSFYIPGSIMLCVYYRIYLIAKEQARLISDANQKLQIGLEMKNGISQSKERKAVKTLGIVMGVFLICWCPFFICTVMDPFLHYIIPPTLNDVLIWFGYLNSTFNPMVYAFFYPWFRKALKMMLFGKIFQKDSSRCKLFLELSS
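Material: CHO RD-HGA16 cells bearing hTAAR1; compound dosing: one-point dosing, 3 µM nominal final; schedule: dye loading 75 min at 37 °C, then 30 min room temperature; measured by: calcium fluorescence with Fluo-8; control set: vehicle and agonist controls; replication: n of 1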
CHO parental Ca – counter-screen: ATP calcium response change in parental CHO cells. parental CHO-K1, ATP-induced calcium, Fluo-8 fluorescence. inhibition, % at 5.6 µM. actives 0.63% (n = 330,000);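 active = inhibition above that plate's mean sample inhibition plus 3 SD, cut at about 26% in these data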
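Test system: parental CHO cells; detection: calcium-sensitive Fluo-8 fluorescence; evaluation: percent inhibition of calcium signal; also added: ATP as calcium-mobilizing challenge; repeats: one well per compound; control set: ATP-challenged DMSO wells low, unchallenged DMSO wells high; compound: single nominal dose of 5.6 µM per compound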
TAAR1 agonist – agonists of human TAAR1. AID 624467. CHO RD-HGA16 TAAR1, Fluo-8 calcium fluorescence; vehicle wells 0%, saturating PEA agonist 100%. actives 0.99% (n = 360,000). activation, % at 3 µM;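 active = activation above the mean activation of all test compounds in the run plus 3 SD, cut at about 38% in these data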
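Test system: RD-HGA16 (CHO) cells co-expressing Gα16 and hTAAR1; dosing: one-point dosing at 3 µM (nominal); timing: 17-24 h seeding, 75 min 37 °C dye, 30 min RT; signal: kinetic Fluo-8 calcium fluorescence; read-out basis: % activation relative to PEA EC100 response; controls: DMSO and PEA EC100; replicates: n 1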
OX1R antag-1 – blocks the human orexin 1 receptor | O43613 | actives 1.8% (n = 330,000) | inhibition, % at 6.6 µM | OX1R-expressing cells, FRET antagonist read-out | AID 485270; in the data active = inhibition mostly above about 38%, no sharp cut-off; inactive = mostly below about 40%
GPR7 antagonist – blocks human GPR7 receptor signaling; GPR7-expressing cells, fluorescence antagonist assay; actives 1.1% (n = 290,000); AID 1861; P48145; inhibition, % at 4.4 µM; in the data active = inhibition above about 16%, passing the limit was not always enough;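 note: cells stimulated with the agonist NPW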
OX1R antag-2 – human HCRTR1 antagonism | O43613 | inhibition, % at 5 µM | CHO/OX1R cells, Fluo-8 calcium fluorescence, orexin A | actives 0.43% (n = 330,000);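 active = inhibition above its plate's threshold, mean inhibition of all tested compounds on the plate plus 3 SD, cut at about 37% in these data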
nonsel antag count – nonselective antagonism, TAAR1 counter-screen | shares compounds with TAAR1 antagonist | counterscreen cell line, calcium fluorescence, antagonist mode | inhibition, % at 3 µM | actives 77% (n = 2,400) | AID 651780; in the data active = inhibition above about 22%;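 note: CHO-Ga16 host cells stimulated with ATP at an EC80 level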
TAAR1 antag conf – confirmation of human TAAR1 antagonists; TAAR1-expressing cells, fluorescence antagonist read-out; shares compounds with TAAR1 antagonist; actives 40% (n = 2,400); AID 651785; inhibition, % at 3 µM; in the data active = inhibition above about 49%;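 note: CHO-Ga16 host cells challenged with agonist PEA near its EC80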
Ga16 ag counter – nonselective Ga16 agonist in TAAR1 antagonist counter-screen | shares compounds with TAAR1 antagonist | Ga16-expressing cells, calcium fluorescence, agonist counterscreen | activation, % at 3 µM | actives 18% (n = 2,400); in the data active = activation above about 12%
TAAR1 ag counter – TAAR1 agonism, antagonist counter-screen; AID 651955; activation, % at 3 µM; actives 2% (n = 2,400); shares compounds with TAAR1 antagonist; hTAAR1 cell line, fluorescence activation, agonist mode; in the data active = activation above about 37%;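 note: CHO cells stably expressing TAAR1 with calcium dye readout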
Numbers stand for hits; - = inactive; . = no result given.

SMILES | TAAR1 antagonist | CHO parental Ca | TAAR1 agonist | OX1R antag-1 | GPR7 antagonist | OX1R antag-2 | nonsel antag count | TAAR1 antag conf | Ga16 ag counter | TAAR1 ag counter
O=C(CSc1nnc2ccc(-c3cccnc3)nn12)Nc1ccc(F)cc1 | - | - | - | - | . | - | . | . | . | .
COc1cc2nc(N(CCCN(C)C)C(=O)c3ccc(S(=O)(=O)N(C)C4CCCCC4)cc3)sc2cc1OC | - | - | - | - | . | - | . | . | . | .
CC[C@@H]1CC2=C(C(=O)OC(C)(C)O2)[C@H](c2ccc(F)cc2)O1 | - | . | - | . | . | . | . | . | . | .
COc1ccc(CN(C2CCCC2)S(=O)(=O)c2cc(Br)ccc2Br)c(OC)c1 | - | . | - | . | . | . | . | . | . | .
CC1Cc2ccccc2N1C(=O)c1cc2c(=O)n3ccccc3nc2n1C (configuration not stated) | 56.3 | - | - | - | - | - | 27.3 | 49.0 | 11.8 | -
COC(=O)[C@]12C[C@H](CC(=O)N3CCCC3)C(=O)N(CCC3=CCCCC3)C1=C[C@H](C(C)(C)C)O[C@@H]2C | - | . | - | . | . | . | . | . | . | .
CCOc1cc(NC(=S)NC)c(OCC)cc1NC(=O)c1cccs1 | 54 | - | - | - | - | - | - | - | - | -
CC(=O)N1C[C@@H](CO)[C@@H]2C[C@H]1c1ccccc1N2C | - | . | - | . | . | . | . | . | . | .
c1ccc2c(c1)CCN(c1ncnc3nc[nH]c13)C2 | - | - | - | - | - | - | . | . | . | .
COc1ccc(CNn2c(-c3cccc(C)c3)nc3ccccc3c2=O)cc1OC | 59 | - | - | - | - | - | 24 | - | - | -
O=C(c1cc(-c2ccccc2Cl)nc2ccc(Br)cc12)N1CCN(c2ccccn2)CC1 | 59 | - | - | - | - | - | 30 | - | - | -
COc1ccc2c(C(=O)NCc3ccc4c(c3)OCO4)c(-c3ccc(S(C)(=O)=O)cc3)sc2c1 | 64 | - | - | - | . | - | 36 | 55 | - | -
CC(C)c1cc(Cn2c3ccccc3c(=O)n2C(C)CBr)on1 (configuration not stated) | - | . | - | . | . | . | . | . | . | .
O=C(COC(=O)[C@@H]1CC(O)CN1S(=O)(=O)c1ccccc1[N+](=O)[O-])Nc1ccc2ccccc2c1 (some centres not stated) | 68 | - | - | - | - | - | 41 | 50 | 16 | -
CC(=O)c1c(C)[nH]c(C(=O)COC(=O)CN(C)S(=O)(=O)c2ccc(Cl)cc2)c1C | 53 | - | - | - | - | - | 40 | - | 18 | -
CCNC(=O)c1cc2c(c(-c3cccc(-c4cccc(C(=O)N(C)C)c4)c3)n1)[C@@H](CCO)N(S(=O)C(C)(C)C)C2 (some centres not stated) | - | . | - | . | . | . | . | . | . | .
COC(=O)c1ccc2[nH]c3cccc(/C(=C/c4ccccc4)c4ccccc4)c3c2c1 | - | - | - | - | - | - | . | . | . | .
CCc1ccc(-c2cc(C)no2)cc1S(=O)(=O)NCCN1CCC(C)CC1 | - | - | - | - | - | - | . | . | . | .
COc1ccc(C(=O)/C=C/c2ccc(OCc3ccccc3)cc2)cc1CSCC(=O)O | 62 | . | - | . | - | . | 38 | 54 | - | -
COCCN1C[C@@H](CO)O[C@@H](n2cnc3c(N(C)C)ncnc32)C1 | - | . | - | . | . | . | . | . | . | .
COc1ccc(OC)c(S(=O)(=O)N2CCC(C(=O)NC3CCCC3)CC2)c1 | - | - | - | - | - | - | . | . | . | .
COc1ccc(C)cc1-n1nnnc1SCc1nc2ccccc2s1 | 53.8 | - | - | - | - | - | 26.8 | - | - | -
Cn1cc(CN2CCCC(C(=O)Nc3cccc(-n4cccn4)c3)C2)cn1 (configuration not stated) | - | - | - | - | - | - | . | . | . | .
COC(=O)c1c(-c2ccc(OC)cc2)oc2ccc(-c3cc(OC)c(OC)c(OC)c3)cc12 | 58.0 | - | - | - | . | - | - | - | - | -
